# High-throughput results deposited in PubChem BioAssay by several laboratories.
# Beta apoptosis – inhibitors of cytokine-induced beta cell apoptosis, primary screen, luminescence; INS-1E cytokine-induced death, ATP luminescence, 48 h; percent of positive-control rescue, neutral wells zero; protection from apoptosis, % (no concentration beside the values); actives 0.8% (n = 300,000);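 active means Every replicate reaches about 75%, or at least half do and their mean reaches it too, limit read from the data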;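 further: 0% = cytokine-treated negative control wells and 100% = positive control rescue; higher means more ATP so stronger rescue from cytokine killing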
# A1 inh – caspase 3/7 activation in MEF A1-2A-BIM cells, primary screen, A1 inhibitor project, cell-based, luminescence, HTS. Caspase-Glo 3/7 luminescence, 3 h; percent of clofoctol response, vehicle zero. caspase activation, % (concentration not given with the values). actives 0.066% (n = 330,000). AID 2462, 2010;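 active means over half of replicate activation scores above 10%, or exactly half above 10 with the replicate mean above 10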
# T cruzi inh – inhibitors of intracellular T. cruzi growth, primary screen, luminescence, NIH3T3 host cells | AID 1885, 2009 | inhibition, % (no concentration beside the values) | actives 1.4% (n = 300,000) | T. cruzi beta-gal in NIH3T3, 90 h;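 active means mean inhibition across valid replicates above about 55%, limit read from the data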;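 further: signal also drops with host cell toxicity which is not excluded here; 0% = plate median of DMSO wells and 100% = zero luminescence signal; higher percent means less beta-gal luminescence so fewer parasites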
#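 Assay system: NIH/3T3 host cells with β-galactosidase reporter T. cruzi; input: 5,000 host fibroblasts per well; compound: single 50 nL compound addition per well in DMSO; timing: ≥90 h infection period, 3 h prior cell attachment; measured by: GalScreen β-gal luminescence, detergent lysis, 60 min; evaluation: percent inhibition of parasite-derived β-gal signal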
# CSC inhib – cancer stem cell viability inhibitors, primary screen, luminescence; actives 1.1% (n = 300,000); inhibition, % at 7.5 µM; cancer stem cell-like cells viability; in the data active means inhibition above about 75%; tested in HMLE shEcad cells
# H9c2 TAG inh – inhibitors of triacylglycerol accumulation, primary screen, cell-based, uHTS, fluorescence, H9c2; H9c2 cells, Nile Red lipid (TAG) fluorescence; cells loaded with 200 µM oleic acid; inhibition, % at 12.5 µM; actives 0.66% (n = 230,000);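 active means pattern-corrected inhibition of lipid staining of at least 50% with the nuclear-stain viability signal not falling by more than 50%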;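 further: 0% = DMSO wells and 100% = triacsin C control wells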
# Calb FLC – C. albicans growth inhibition with fluconazole, primary screen, CaCi-2 strain, Alamar Blue fluorescence. C. albicans CaCi-2 (fluconazole-resistant clinical isolate) + fluconazole, 48 h. growth inhibition, % (concentration not given with the values). actives 0.57% (n = 300,000). AID 1979, 2009;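 active means growth inhibition above about 58% in most replicates, limit read from the data, passing the limit was not always enough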;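 further: all wells also contain fluconazole at 8 µg/ml as a sub-toxic cotreatment; 0% = median of DMSO wells and 100% = median of geldanamycin control wells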
# * marks the source's active call; other numbers are inactive results; ? = inconclusive; nt = no result shown. This is a sample that favours compounds with a hit; in the whole collection about 3.1% have one here.
SMILES,Beta apoptosis,A1 inh,T cruzi inh,CSC inhib,H9c2 TAG inh,Calb FLC
COc1ccc(-c2sc3ccccc3c2C#CCCO)cc1,-0.2,-0.4,9.1,91.6*,-5.6,-2.5
O=C(c1cc2sccc2n1Cc1ccc(F)cc1)N1CCN(c2nc3ccccc3s2)CC1,100.3*,-2.4,41.2,25.4,-3.3,-2.1
Cc1ccc(-n2ncc3c2CCCC3NC(=O)CCc2cnccn2)cc1C (stereo not given),-3.5,0.5,-5.1,-3.2,-1.7,-2.7
COc1ccc(CC2(CO)CCN(Cc3ccc(NC(C)=O)cc3)CC2)cc1,0.4,0.3,4.5,-1.2,2.0,-3.7
O=C(Nc1ccc(N2CCCC2)cc1)c1cccc(-c2cc3ccccc3oc2=O)c1,0.5,-0.4,20.2,-14.3,nt,-7.3
CSc1ccccc1NC(=O)COC(=O)Cn1cc(C(F)(F)F)ccc1=O,-2.8,0.4,nt,-0.9,2.9,nt
Cc1ccccc1C(=O)NC(=S)Nc1ccc(Oc2ccc(Cl)cc2)cc1,1.2,0.2,20.3,65.3,-19.6,22.6
CCC(=O)NC(c1cc(Cl)c2cccnc2c1O)C1CC1 (stereo not given),103.5*,0.9,nt,32.1,52.2*,nt
O=C(NNC(=O)c1ccc(NC(=O)c2ccccc2)cc1)c1ccc(F)cc1,-0.2,-0.1,9.5,-11.6,-5.2,-9.7
NC(=O)C1CCN(C(=O)c2cccc(S(=O)(=O)N3CCc4ccccc4C3)c2)CC1,nt,-0.2,4.4,-6.1,-6.2,?
CCc1ccc(NC(=O)C/C(C)=N/NC(=O)COc2ccccc2C)cc1,0.7,0.0,-10.6,nt,nt,15.3
CCCCOc1ncnc2c1[nH]c1ccc(OCC)cc12,8.7,0.2,10.8,-20.8,nt,66.0
COc1ccc(CN2CCN(CCSc3ccc(C)cc3)CC2)c(OC)c1OC,123.0*,-1.1,48.2,36.2,nt,12.8
Cc1cc(OCC(=O)NNC(=S)NC(=O)c2cccs2)ccc1Cl,4.0,0.8,nt,3.0,nt,103.8*
CC(C)Cc1nc2oc3c(Cl)ncnc3c2c2c1CCCC2,3.3,0.3,-2.6,76.2*,11.7,-10.5
O=C(Nc1ccc(S(=O)(=O)NC2=NCCCCC2)cc1)c1ccc([N+](=O)[O-])s1,53.8,0.0,64.9*,54.9,92.6,6.9
O=C(/C=C/c1ccc(F)cc1)c1cc(Br)ccc1O,1.6,0.4,0.4,?,-13.8,-8.7
CCCC(=O)Nc1ccc2c(c1)C(=O)NC2=O,-6.6,1.0,0.9,2.2,6.6,-3.9
Cc1ccc(-n2nnnc2C(Cl)c2nnnn2-c2ccc(C)cc2)cc1,nt,nt,55.0*,nt,nt,96.0*
O=C(c1cc([N+](=O)[O-])cc([N+](=O)[O-])c1)N1CCN(Cc2ccc3c(c2)OCO3)CC1,3.3,1.1,66.0*,0.6,1.2,-4.5
O=S(=O)(c1ccccc1S(=O)(=O)N1CCCCC1)N1CCCCC1,-6.9,1.7,-15.1,-9.9,nt,-7.0
O=C(C[C@@H]1C/C=C/CC[C@H](Cc2ccc(F)cc2)C(=O)OC[C@@H](Cc2ccccc2)NC1=O)N[C@H](CO)Cc1ccccc1,123.7*,1.7,nt,105.0*,15.8,nt
CSc1nc(N)nc(SCC(=O)C23CC4CC(CC(C4)C2)C3)c1C#N,10.5,-0.2,65.3*,nt,nt,-0.7
Cc1c(Cl)cccc1NC(=S)N=Nc1c(O)n(CN2CCOCC2)c2ccccc12,45.6,-0.4,62.6*,60.6,nt,nt
Cc1cc(O)c(-c2cc(C(=O)Nc3ccc(S(=O)(=O)N4CCOCC4)cc3)[nH]n2)cc1C,4.3,1.6,-11.7,70.6,nt,-5.8
COC(=O)[C@]1(CC(C)C)N[C@H](c2ccc(-c3ccccc3)cc2)[C@@H]2C(=O)N(C)C(=O)[C@@H]21,-3.7,1.0,nt,nt,44.7,nt
C#CCn1c(=NC(=O)c2ccc(S(=O)(=O)N3CCCc4ccccc43)cc2)sc2cc(S(N)(=O)=O)ccc21,0.8,0.6,55.5*,nt,nt,-2.0
Cc1ccc(NC(=O)CSc2nc(-c3ccco3)cc(C(F)(F)F)n2)cc1C,3.6,-0.3,-3.5,nt,nt,-2.8
